Source: PubChem BioAssay
Rad51 HR inh – blocks human Rad51 in homologous recombination; hRad51 DNA strand exchange, fluorescence dequenching; inhibition, % at 10 µM; 200,000 tested, 0.085% active;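 active = inhibition above 40% at the single screening dose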
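Material: Human Rad51 nucleoprotein filaments preassembled on unlabelled ssDNA | Also added: Labelled 47-mer dsDNA for strand exchange | Dosing: Single dose, 10 µM final compound | Schedule: 30-min compound preincubation and 15-min exchange, both room temperature | Technique: Fluorescence dequenching at 485/520 nm | Measure: Percent inhibition relative to plate controls and blanks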
NPY-Y2 antag – NPY-Y2 (human) receptor antagonism | AID 793 | P49146 | NPY-Y2 expressing cells, antagonist mode | inhibition, % at 2.7 µM | 140,000 tested, 0.99% active; in the data active = inhibition above about 17%
Target sequence (P49146 whole entry, looked up): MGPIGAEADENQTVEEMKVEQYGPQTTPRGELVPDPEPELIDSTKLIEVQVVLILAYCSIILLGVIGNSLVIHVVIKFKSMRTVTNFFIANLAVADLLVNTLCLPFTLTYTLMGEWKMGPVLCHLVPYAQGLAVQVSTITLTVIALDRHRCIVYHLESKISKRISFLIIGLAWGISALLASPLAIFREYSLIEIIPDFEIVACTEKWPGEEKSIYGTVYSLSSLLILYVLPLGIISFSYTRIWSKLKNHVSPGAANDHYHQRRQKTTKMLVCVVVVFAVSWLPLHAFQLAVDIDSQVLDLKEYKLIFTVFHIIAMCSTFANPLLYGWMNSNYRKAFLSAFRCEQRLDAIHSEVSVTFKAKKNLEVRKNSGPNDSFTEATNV
NPY Y1 blocker – NPY-Y1 (human) receptor antagonism. P25929. HEK293-CNG Y1 cells, membrane potential fluorescence; NPY at EC95, then isoproterenol. inhibition, % at 3.6 µM. 200,000 tested, 1% active. AID 1040;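 active = inhibition above the campaign mean inhibition of all tested compounds plus 3 SD, cut at about 20% in these data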
Target sequence (P25929 whole entry, looked up): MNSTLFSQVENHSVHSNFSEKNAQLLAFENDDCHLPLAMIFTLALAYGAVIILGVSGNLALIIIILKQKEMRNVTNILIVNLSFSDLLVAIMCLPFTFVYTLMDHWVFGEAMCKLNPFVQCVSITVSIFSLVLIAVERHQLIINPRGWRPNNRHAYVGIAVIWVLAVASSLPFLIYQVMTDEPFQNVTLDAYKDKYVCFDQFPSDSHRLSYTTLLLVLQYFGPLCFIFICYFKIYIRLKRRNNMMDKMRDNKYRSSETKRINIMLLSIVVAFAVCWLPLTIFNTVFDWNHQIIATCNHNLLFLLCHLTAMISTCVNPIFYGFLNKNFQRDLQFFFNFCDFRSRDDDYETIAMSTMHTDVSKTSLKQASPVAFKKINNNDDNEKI
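Test system – HEK293 Y1/CNG channel cell line · Also added – NPY agonist 25 nM, then isoproterenol 1 µM plus Ro 20-1724 25 µM · Compound dosing – one concentration, 3.6 µM, in 0.4% DMSO · Schedule – compound incubation 1 h at room temperature, readout 45 min post-stimulation · Technique – fluorescence, membrane potential probe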
Measles CPE – protection of cells from measles virus; Measles virus-infected cells, CPE protection, absorbance; protection (pct of control), % at 4 µM; 140,000 tested, 1.5% active; AID 841; in the data active = protection mostly above about 24%, no sharp cut-off; inactive = mostly below about 26%
NPY-Y1 PAM-ag – potentiates or activates human NPY-Y1 receptor. P25929. NPY-Y1 expressing cells, potentiator/agonist activation. activation, % at 3.6 µM. 220,000 tested, 0.37% active; in the data active = activation above about 33%, passing the limit was not always enough;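 note: cells stimulated with NPY at EC10 then isoproterenol at EC100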
NPY-Y2 PAM-ag – human NPY-Y2 potentiation or agonism, primary screen; 220,000 tested, 0.45% active; activation, % at 3.6 µM; cells expressing NPY-Y2, potentiator/agonist read-out; in the data active = activation above about 27%;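 note: cells stimulated with NPY near EC25 plus isoproterenol at EC100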
Hits are given with their value. Sampled rows, rich in hits. Any-hit rate of the full collection: about 2.8%.

How did COc1cc(C(=O)NCC(c2cccnc2)N2CCN(c3ccc(F)cc3)CC2)cc(OC)c1OC (centres undefined) do in these assays?
Rad51 HR inh: inactive; NPY Y1 blocker: inactive; NPY-Y1 PAM-ag: inactive; NPY-Y2 PAM-ag: inactive

Results for COC(=O)c1ccc(CSc2nc3ccccc3c(=O)n2-c2ccc(OC)c(OC)c2)o1 ?
Rad51 HR inh: inactive; NPY-Y2 antag: inactive; NPY Y1 blocker: inactive; Measles CPE: inactive; NPY-Y1 PAM-ag: inactive; NPY-Y2 PAM-ag: inactive

Results for O=c1cc(-c2ccccc2)c2ccccc2[nH]1 ?
Rad51 HR inh: inactive; NPY-Y2 antag: inactive; NPY Y1 blocker: inactive; Measles CPE: 76; NPY-Y1 PAM-ag: inactive; NPY-Y2 PAM-ag: inactive

How did CC(C)OC(=O)c1cc2c(ccn2C)n1CC(=O)N(Cc1ccccc1)c1ccc(F)cc1 do in these assays?
Rad51 HR inh: inactive; NPY-Y2 antag: inactive; NPY Y1 blocker: inactive; Measles CPE: 56; NPY-Y1 PAM-ag: inactive; NPY-Y2 PAM-ag: inactive

What do the screens show for `COc1ccccc1N1CCN(CC(=O)Nc2ccc(CN3CCCCC3)cc2)CC1`?
Rad51 HR inh: inactive; NPY-Y2 antag: inactive; NPY Y1 blocker: inactive; Measles CPE: inactive; NPY-Y1 PAM-ag: inactive; NPY-Y2 PAM-ag: inactive

What do the screens show for `COc1ccc(/C=C2\N=C(SC)SC2=O)cc1OC`?
Rad51 HR inh: inactive; NPY-Y2 antag: inactive; NPY Y1 blocker: inactive; Measles CPE: 40; NPY-Y1 PAM-ag: inactive; NPY-Y2 PAM-ag: inactive

How did O=C(C1CCC1)N1CCC(c2nc3c(nnn3Cc3c(F)cccc3Cl)c(=O)[nH]2)CC1 do in these assays?
Rad51 HR inh: inactive; NPY-Y2 antag: inactive; NPY Y1 blocker: inactive; Measles CPE: 41; NPY-Y1 PAM-ag: inactive; NPY-Y2 PAM-ag: inactive

How did Cc1ccccc1Nc1c(-c2ccccn2)nc2ccccn12 do in these assays?
Rad51 HR inh: inactive; NPY Y1 blocker: inactive; NPY-Y1 PAM-ag: 35; NPY-Y2 PAM-ag: 35

What do the screens show for `CCCCOC(=O)C1=C(C)Nc2nnnn2C1c1ccc(OC)c(OC)c1OC` (centres undefined)?
Rad51 HR inh: inactive; NPY-Y2 antag: inactive; NPY Y1 blocker: inactive; Measles CPE: 45.7; NPY-Y1 PAM-ag: inactive; NPY-Y2 PAM-ag: inactive

Results for CCN1C(=O)C(CC(=O)NCc2ccc(Cl)cc2)N(CC)C1=O (centres undefined) ?
Rad51 HR inh: inactive; NPY-Y2 antag: inactive; NPY Y1 blocker: inactive; Measles CPE: inactive; NPY-Y1 PAM-ag: inactive; NPY-Y2 PAM-ag: inactive

What do the screens show for `CCn1nc(NS(=O)(=O)c2ccccc2)c2cc3cccc(C)c3nc21`?
Rad51 HR inh: inactive; NPY-Y2 antag: inactive; NPY Y1 blocker: inactive; Measles CPE: inactive; NPY-Y1 PAM-ag: inactive; NPY-Y2 PAM-ag: inactive

What do the screens show for `COCCCn1c(SCc2ccc(OC)cc2)nc2cc(OC)c(OC)cc2c1=N`?
Rad51 HR inh: inactive; NPY-Y2 antag: inactive; NPY Y1 blocker: inactive; Measles CPE: inactive; NPY-Y1 PAM-ag: inactive; NPY-Y2 PAM-ag: inactive

What do the screens show for `O=C(CN1C(=O)c2ccccc2S1(=O)=O)Nc1ccc(S(=O)(=O)N2CCCCC2)cc1`?
Rad51 HR inh: 72.8; NPY-Y2 antag: inactive; NPY Y1 blocker: inactive; Measles CPE: inactive; NPY-Y1 PAM-ag: inactive; NPY-Y2 PAM-ag: inactive

How did Cc1onc(-c2c(Cl)cccc2Cl)c1C(N)=O do in these assays?
Rad51 HR inh: inactive; NPY-Y2 antag: inactive; NPY Y1 blocker: inactive; Measles CPE: inactive; NPY-Y1 PAM-ag: inactive; NPY-Y2 PAM-ag: inactive

How did O=C(NC(=S)Nc1ccc(S(=O)(=O)Nc2nccs2)cc1)c1ccc(F)c(F)c1 do in these assays?
Rad51 HR inh: inactive; NPY-Y2 antag: inactive; NPY Y1 blocker: inactive; Measles CPE: 30; NPY-Y1 PAM-ag: inactive; NPY-Y2 PAM-ag: inactive

How did CCOC(=O)c1c(NC(=O)C2CCCCC2C(=O)O)sc2c1CCCCC2 (centres undefined) do in these assays?
Rad51 HR inh: inactive; NPY Y1 blocker: inactive; NPY-Y1 PAM-ag: inactive; NPY-Y2 PAM-ag: inactive

Results for O=C(CCCCCNC(=O)c1ccccc1Cl)N/N=C/c1ccco1 ?
Rad51 HR inh: inactive; NPY Y1 blocker: inactive; NPY-Y1 PAM-ag: inactive; NPY-Y2 PAM-ag: inactive

How did O=C1CCC(c2ccccc2)=NN1 do in these assays?
Rad51 HR inh: inactive; NPY Y1 blocker: inactive; NPY-Y1 PAM-ag: inactive; NPY-Y2 PAM-ag: inactive

What do the screens show for `Cc1ccc(NC(=O)C2(N(C(=O)Cn3nnnc3N)c3ccc(C)cc3)CCCCC2)cc1`?
Rad51 HR inh: inactive; NPY-Y2 antag: inactive; NPY Y1 blocker: inactive; Measles CPE: inactive; NPY-Y1 PAM-ag: 41; NPY-Y2 PAM-ag: 34

How did O=C(N/N=C\c1cc(Br)cs1)C1COc2ccccc2O1 (centres undefined) do in these assays?
Rad51 HR inh: inactive; NPY-Y2 antag: inactive; NPY Y1 blocker: inactive; Measles CPE: inactive; NPY-Y1 PAM-ag: inactive; NPY-Y2 PAM-ag: inactive

What do the screens show for `Cc1ccc(Cl)cc1N1CCN(CC(=O)Nc2ccc(CN3CCCCC3)cc2)CC1`?
Rad51 HR inh: inactive; NPY-Y2 antag: inactive; NPY Y1 blocker: 35.7; Measles CPE: inactive; NPY-Y1 PAM-ag: inactive; NPY-Y2 PAM-ag: inactive

How did CCOC(=O)C1CCCC(NS(=O)(=O)c2ccc(NC(C)=O)cc2)C1 (centres undefined) do in these assays?
Rad51 HR inh: inactive; NPY-Y2 antag: inactive; NPY Y1 blocker: inactive; Measles CPE: 91; NPY-Y1 PAM-ag: inactive; NPY-Y2 PAM-ag: inactive

What do the screens show for `Cc1cccn2c(Nc3ccccc3)c(-c3ccccn3)nc12`?
Rad51 HR inh: inactive; NPY Y1 blocker: inactive; NPY-Y1 PAM-ag: inactive; NPY-Y2 PAM-ag: inactive

What do the screens show for `O=c1c2ccccc2c(C=NC2CCN(Cc3ccccc3)CC2)c(O)n1Cc1ccc2c(c1)OCO2`?
Rad51 HR inh: inactive; NPY Y1 blocker: inactive; NPY-Y1 PAM-ag: inactive; NPY-Y2 PAM-ag: inactive

Results for Cc1cc(C)n(-c2nc3ccccc3nc2Nc2ccc3c(c2)OCO3)n1 ?
Rad51 HR inh: inactive; NPY-Y2 antag: inactive; NPY Y1 blocker: inactive; Measles CPE: 42.1; NPY-Y1 PAM-ag: inactive; NPY-Y2 PAM-ag: inactive

Results for OCCN1CCN(c2ncnc3sc(-c4ccccc4)cc23)CC1 ?
Rad51 HR inh: inactive; NPY Y1 blocker: inactive; NPY-Y1 PAM-ag: inactive; NPY-Y2 PAM-ag: inactive

What do the screens show for `O=C(NCc1ccccc1)c1cccc(COc2cc(Cl)ccc2Cl)c1`?
Rad51 HR inh: inactive; NPY-Y2 antag: inactive; NPY Y1 blocker: inactive; Measles CPE: 44; NPY-Y1 PAM-ag: inactive; NPY-Y2 PAM-ag: inactive

What do the screens show for `Clc1ccc(CN2C3=NCCN3c3ccccc32)cc1Cl`?
Rad51 HR inh: inactive; NPY-Y2 antag: 18; NPY Y1 blocker: 39; Measles CPE: inactive; NPY-Y1 PAM-ag: inactive; NPY-Y2 PAM-ag: inactive

How did O=C(CCN1C(=O)c2ccccc2S1(=O)=O)Nc1cccc2ccccc12 do in these assays?
Rad51 HR inh: inactive; NPY Y1 blocker: inactive; NPY-Y1 PAM-ag: inactive; NPY-Y2 PAM-ag: inactive

What do the screens show for `O=[N+]([O-])c1cc(Cl)ccc1N1CCN(c2cccc(C(F)(F)F)c2)CC1`?
Rad51 HR inh: inactive; NPY-Y2 antag: 20.5; NPY Y1 blocker: 20.1; Measles CPE: inactive; NPY-Y1 PAM-ag: inactive; NPY-Y2 PAM-ag: inactive

How did O=C(c1ccc([N+](=O)[O-])cc1)N1CCSC1c1ccccc1 (centres undefined) do in these assays?
Rad51 HR inh: inactive; NPY-Y2 antag: inactive; NPY Y1 blocker: inactive; Measles CPE: 24; NPY-Y1 PAM-ag: inactive; NPY-Y2 PAM-ag: inactive

How did O=C(CN1CCN(S(=O)(=O)c2cc(Cl)ccc2Cl)CC1)Nc1ccc2c(c1)OCCO2 do in these assays?
Rad51 HR inh: inactive; NPY-Y2 antag: inactive; NPY Y1 blocker: inactive; Measles CPE: 42.1; NPY-Y1 PAM-ag: inactive; NPY-Y2 PAM-ag: inactive
